Measured values: ChEMBL document CHEMBL4371006, “Discovery of N-[4-(Quinolin-4-yloxy)phenyl]benzenesulfonamides as Novel AXL Kinase Inhibitors” (J Med Chem, 2018)

How the values were obtained:
[1] = molecular target: T1, Tyrosine-protein kinase receptor UFO (Homo sapiens, UniProt P30530); assay: Binding affinity to AXL in SILAC-labeled human MDA-MB-231 cells lysate by mass spectrometry based kinAffinity assay; format: subcellular
T1 sequence (P30530 whole entry): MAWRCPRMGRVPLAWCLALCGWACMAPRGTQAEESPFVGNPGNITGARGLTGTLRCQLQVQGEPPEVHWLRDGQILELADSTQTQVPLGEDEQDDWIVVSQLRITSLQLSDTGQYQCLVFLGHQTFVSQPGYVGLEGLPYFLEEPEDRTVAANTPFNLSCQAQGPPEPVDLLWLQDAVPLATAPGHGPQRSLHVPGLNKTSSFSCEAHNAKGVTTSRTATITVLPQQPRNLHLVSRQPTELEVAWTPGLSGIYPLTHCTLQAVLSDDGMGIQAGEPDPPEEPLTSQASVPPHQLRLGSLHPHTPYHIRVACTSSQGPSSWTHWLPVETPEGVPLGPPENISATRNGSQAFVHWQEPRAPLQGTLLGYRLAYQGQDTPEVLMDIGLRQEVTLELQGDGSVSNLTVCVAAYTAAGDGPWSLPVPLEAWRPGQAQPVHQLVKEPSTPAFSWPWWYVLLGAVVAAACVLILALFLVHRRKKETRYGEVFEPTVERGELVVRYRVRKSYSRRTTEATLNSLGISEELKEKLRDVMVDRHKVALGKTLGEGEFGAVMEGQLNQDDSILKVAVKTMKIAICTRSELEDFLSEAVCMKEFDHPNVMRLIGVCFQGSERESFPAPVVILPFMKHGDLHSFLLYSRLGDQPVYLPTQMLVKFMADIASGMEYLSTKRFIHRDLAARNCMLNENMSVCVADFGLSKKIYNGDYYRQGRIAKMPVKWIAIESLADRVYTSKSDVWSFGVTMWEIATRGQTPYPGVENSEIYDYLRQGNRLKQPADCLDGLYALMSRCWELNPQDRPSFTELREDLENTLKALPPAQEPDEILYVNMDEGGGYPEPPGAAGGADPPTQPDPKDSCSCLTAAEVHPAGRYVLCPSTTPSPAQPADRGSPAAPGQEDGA
Procedure, shortened: (§1)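 Chemical proteomics: MDA-MB-231 lysate bound to matrix of immobilized broad kinase inhibitors at several densities (BC50), then competed with increasing free compound (CC50); proteins quantified by mass spectrometry, Kd via Cheng-Prusoff. Two competition formats run in parallel to check equilibrium.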

[2] = molecular target: Tyrosine-protein kinase Lyn (Homo sapiens, UniProt P07948); assay: Binding affinity to LYN in SILAC-labeled human MDA-MB-231 cells lysate by mass spectrometry based kinAffinity assay; format: subcellular; procedure, shortened: as §1
[3] = molecular target: Receptor-interacting serine/threonine-protein kinase 2 (Homo sapiens, UniProt O43353); assay: Binding affinity to RIPK2 in SILAC-labeled human MDA-MB-231 cells lysate by mass spectrometry based kinAffinity assay; format: subcellular
Procedure, shortened: (§2)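 MDA-MB-231 lysate applied to KinAffinity matrix of immobilized broadband kinase inhibitors at graded densities to obtain BC50 per target. Competition then run with increasing free compound to give CC50; Kd derived by Cheng-Prusoff. Two competition experiments in parallel to check equilibrium, one with lysate pre-incubated with compound before adding matrix. Quantitation by mass spectrometry.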

Aurora kinase B = Aurora kinase B (Homo sapiens, UniProt Q96GD4); assay: Binding affinity to AURKB in SILAC-labeled human MDA-MB-231 cells lysate by mass spectrometry based kinAffinity assay; format: subcellular; procedure, shortened: as §1
[4] = molecular target: Tyrosine-protein kinase ABL2 (Homo sapiens, UniProt P42684); assay: Binding affinity to ABL2 in SILAC-labeled human MDA-MB-231 cells lysate by mass spectrometry based kinAffinity assay; format: subcellular; procedure, shortened: as §1
LIM domain kinase 1 = LIM domain kinase 1 (Homo sapiens, UniProt P53667); assay: Binding affinity to LIMK1 in SILAC-labeled human MDA-MB-231 cells lysate by mass spectrometry based kinAffinity assay; format: subcellular; procedure, shortened: as §1
[5] = molecular target: Inhibitor of nuclear factor kappa-B kinase subunit epsilon (Homo sapiens, UniProt Q14164); assay: Binding affinity to IKKE in SILAC-labeled human MDA-MB-231 cells lysate by mass spectrometry based kinAffinity assay; format: subcellular; procedure, shortened: as §1
[6] = molecular target: 5'-AMP-activated protein kinase catalytic subunit alpha-1 (Homo sapiens, UniProt Q13131); assay: Binding affinity to PRKAA1 in SILAC-labeled human MDA-MB-231 cells lysate by mass spectrometry based kinAffinity assay; format: subcellular; procedure, shortened: as §2
[7] = molecular target: Serine/threonine-protein kinase/endoribonuclease IRE1 (Homo sapiens, UniProt O75460); assay: Binding affinity to IRE1 in SILAC-labeled human MDA-MB-231 cells lysate by mass spectrometry based kinAffinity assay; format: subcellular; procedure, shortened: as §1
Aurora kinase A = Aurora kinase A (Homo sapiens, UniProt O14965); assay: Binding affinity to AURKA in SILAC-labeled human MDA-MB-231 cells lysate by mass spectrometry based kinAffinity assay; format: subcellular; procedure, shortened: as §1
[8] = molecular target: 5'-AMP-activated protein kinase subunit beta-2 (Homo sapiens, UniProt O43741); assay: Binding affinity to PRKAB2 in SILAC-labeled human MDA-MB-231 cells lysate by mass spectrometry based kinAffinity assay; format: subcellular; procedure, shortened: as §2
[9] = molecular target: 5'-AMP-activated protein kinase subunit gamma-2 (Homo sapiens, UniProt Q9UGJ0); assay: Binding affinity to PRKAG2 in SILAC-labeled human MDA-MB-231 cells lysate by mass spectrometry based kinAffinity assay; format: subcellular; procedure, shortened: as §2
[10] = molecular target: 5'-AMP-activated protein kinase subunit beta-1 (Homo sapiens, UniProt Q9Y478); assay: Binding affinity to PRKAB1 in SILAC-labeled human MDA-MB-231 cells lysate by mass spectrometry based kinAffinity assay; format: subcellular; procedure, shortened: as §2
TGF-beta receptor type-2 = TGF-beta receptor type-2 (Homo sapiens, UniProt P37173); assay: Binding affinity to TGFBR2 in SILAC-labeled human MDA-MB-231 cells lysate by mass spectrometry based kinAffinity assay; format: subcellular; procedure, shortened: as §2
[11] = molecular target: Mitogen-activated protein kinase kinase kinase kinase 3 (Homo sapiens, UniProt Q8IVH8); assay: Binding affinity to MAP4K3 in SILAC-labeled human MDA-MB-231 cells lysate by mass spectrometry based kinAffinity assay; format: subcellular; procedure, shortened: as §1
[12] = molecular target: Serine/threonine-protein kinase 4 (Homo sapiens, UniProt Q13043); assay: Binding affinity to MST1 in SILAC-labeled human MDA-MB-231 cells lysate by mass spectrometry based kinAffinity assay; format: subcellular; procedure, shortened: as §2
[13] = molecular target: Serine/threonine-protein kinase ULK3 (Homo sapiens, UniProt Q6PHR2); assay: Binding affinity to ULK3 in SILAC-labeled human MDA-MB-231 cells lysate by mass spectrometry based kinAffinity assay; format: subcellular; procedure, shortened: as §2
[14] = molecular target: Mitogen-activated protein kinase kinase kinase 2 (Homo sapiens, UniProt Q9Y2U5); assay: Binding affinity to MAP3K2 in SILAC-labeled human MDA-MB-231 cells lysate by mass spectrometry based kinAffinity assay; format: subcellular; procedure, shortened: as §1
[15] = molecular target: Serine/threonine-protein kinase Nek1 (Homo sapiens, UniProt Q96PY6); assay: Binding affinity to NEK1 in SILAC-labeled human MDA-MB-231 cells lysate by mass spectrometry based kinAffinity assay; format: subcellular; procedure, shortened: as §2
[16] = Initial plasma concentration in mouse at 1 to 2 mg/kg, iv by LC/MS/MS analysis; format: ADME, organism-based
Procedure, shortened: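 Male ICR mice (n = 3) dosed iv via the tail vein at 2 or 1 mg/kg in 30% PEG400 and 5% ethanol in water. Jugular blood was collected into heparin and the plasma separated. Plasma levels were measured by LC/MS/MS after acetonitrile precipitation, and parameters were derived by noncompartmental software.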

Chain of Aurora kinase A (O14965 whole entry): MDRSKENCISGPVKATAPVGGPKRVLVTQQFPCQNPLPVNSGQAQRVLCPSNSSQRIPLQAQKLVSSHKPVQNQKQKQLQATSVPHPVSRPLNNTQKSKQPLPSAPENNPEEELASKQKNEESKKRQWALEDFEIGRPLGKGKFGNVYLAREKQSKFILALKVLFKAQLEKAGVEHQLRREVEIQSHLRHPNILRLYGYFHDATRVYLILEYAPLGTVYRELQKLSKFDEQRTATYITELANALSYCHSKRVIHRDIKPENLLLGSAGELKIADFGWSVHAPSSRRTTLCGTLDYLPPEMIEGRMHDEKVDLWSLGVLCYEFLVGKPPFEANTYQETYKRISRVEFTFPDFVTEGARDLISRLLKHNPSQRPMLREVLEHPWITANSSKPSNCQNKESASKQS
Chain of 5'-AMP-activated protein kinase subunit gamma-2 (Q9UGJ0 whole entry): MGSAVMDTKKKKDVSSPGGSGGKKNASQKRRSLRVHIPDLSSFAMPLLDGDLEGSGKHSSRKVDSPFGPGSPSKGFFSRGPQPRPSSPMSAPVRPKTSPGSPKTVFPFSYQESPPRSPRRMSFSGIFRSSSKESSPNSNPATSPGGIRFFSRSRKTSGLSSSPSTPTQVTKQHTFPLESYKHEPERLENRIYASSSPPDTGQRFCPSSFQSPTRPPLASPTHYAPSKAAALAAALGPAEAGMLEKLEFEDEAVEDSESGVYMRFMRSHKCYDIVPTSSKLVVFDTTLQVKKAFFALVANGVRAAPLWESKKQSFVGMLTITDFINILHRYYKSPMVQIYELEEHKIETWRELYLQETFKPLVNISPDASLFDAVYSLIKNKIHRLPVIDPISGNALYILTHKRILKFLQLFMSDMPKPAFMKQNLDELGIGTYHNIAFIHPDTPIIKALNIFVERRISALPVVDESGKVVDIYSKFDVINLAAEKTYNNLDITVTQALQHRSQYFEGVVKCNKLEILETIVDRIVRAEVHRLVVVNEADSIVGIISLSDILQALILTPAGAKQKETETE
Chain of Receptor-interacting serine/threonine-protein kinase 2 (O43353 whole entry): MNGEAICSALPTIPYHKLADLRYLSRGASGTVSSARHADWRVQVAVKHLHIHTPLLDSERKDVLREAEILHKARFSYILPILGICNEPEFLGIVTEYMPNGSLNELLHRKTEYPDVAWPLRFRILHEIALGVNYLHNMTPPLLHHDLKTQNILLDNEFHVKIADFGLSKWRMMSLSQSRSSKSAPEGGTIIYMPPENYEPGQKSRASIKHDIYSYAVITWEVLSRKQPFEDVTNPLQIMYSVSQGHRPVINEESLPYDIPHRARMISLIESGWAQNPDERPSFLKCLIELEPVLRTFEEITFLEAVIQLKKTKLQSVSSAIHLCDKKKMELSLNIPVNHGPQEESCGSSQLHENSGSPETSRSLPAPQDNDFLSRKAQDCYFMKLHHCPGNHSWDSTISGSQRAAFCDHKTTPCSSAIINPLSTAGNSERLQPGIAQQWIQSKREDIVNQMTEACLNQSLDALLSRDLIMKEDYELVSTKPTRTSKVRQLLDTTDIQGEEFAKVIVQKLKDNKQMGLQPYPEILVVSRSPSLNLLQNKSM
Chain of Serine/threonine-protein kinase Nek1 (Q96PY6 whole entry): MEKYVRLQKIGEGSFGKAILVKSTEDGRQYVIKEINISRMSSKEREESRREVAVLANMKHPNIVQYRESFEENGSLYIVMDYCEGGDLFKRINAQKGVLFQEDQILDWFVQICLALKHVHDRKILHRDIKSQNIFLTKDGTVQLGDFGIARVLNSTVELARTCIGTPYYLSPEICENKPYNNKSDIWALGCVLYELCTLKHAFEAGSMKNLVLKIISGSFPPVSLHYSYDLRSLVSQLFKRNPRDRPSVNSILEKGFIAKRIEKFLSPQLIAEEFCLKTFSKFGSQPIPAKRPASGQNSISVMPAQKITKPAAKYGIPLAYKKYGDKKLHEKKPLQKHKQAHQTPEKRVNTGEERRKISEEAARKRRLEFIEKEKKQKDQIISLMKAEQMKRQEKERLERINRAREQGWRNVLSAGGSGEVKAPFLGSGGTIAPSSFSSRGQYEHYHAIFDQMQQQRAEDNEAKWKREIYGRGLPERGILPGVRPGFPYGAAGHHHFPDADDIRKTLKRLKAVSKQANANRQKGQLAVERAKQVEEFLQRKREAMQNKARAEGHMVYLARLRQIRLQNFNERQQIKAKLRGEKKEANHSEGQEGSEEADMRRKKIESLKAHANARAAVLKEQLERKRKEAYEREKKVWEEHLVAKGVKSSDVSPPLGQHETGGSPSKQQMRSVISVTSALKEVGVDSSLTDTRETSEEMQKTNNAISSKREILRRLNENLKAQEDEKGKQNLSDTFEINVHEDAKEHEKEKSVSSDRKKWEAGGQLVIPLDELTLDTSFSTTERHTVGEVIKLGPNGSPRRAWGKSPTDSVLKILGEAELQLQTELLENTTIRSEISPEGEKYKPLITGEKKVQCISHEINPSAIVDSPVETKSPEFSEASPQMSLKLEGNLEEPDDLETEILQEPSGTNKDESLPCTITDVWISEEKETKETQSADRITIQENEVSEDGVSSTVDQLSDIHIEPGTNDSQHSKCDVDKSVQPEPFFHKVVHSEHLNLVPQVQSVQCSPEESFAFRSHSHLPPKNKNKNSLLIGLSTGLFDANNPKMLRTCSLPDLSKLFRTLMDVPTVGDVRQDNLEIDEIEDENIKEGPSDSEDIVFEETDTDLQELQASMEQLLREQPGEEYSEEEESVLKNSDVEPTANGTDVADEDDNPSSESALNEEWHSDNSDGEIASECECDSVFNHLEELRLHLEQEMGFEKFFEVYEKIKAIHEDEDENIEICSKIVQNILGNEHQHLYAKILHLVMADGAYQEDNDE
Chain of Mitogen-activated protein kinase kinase kinase kinase 3 (Q8IVH8 whole entry): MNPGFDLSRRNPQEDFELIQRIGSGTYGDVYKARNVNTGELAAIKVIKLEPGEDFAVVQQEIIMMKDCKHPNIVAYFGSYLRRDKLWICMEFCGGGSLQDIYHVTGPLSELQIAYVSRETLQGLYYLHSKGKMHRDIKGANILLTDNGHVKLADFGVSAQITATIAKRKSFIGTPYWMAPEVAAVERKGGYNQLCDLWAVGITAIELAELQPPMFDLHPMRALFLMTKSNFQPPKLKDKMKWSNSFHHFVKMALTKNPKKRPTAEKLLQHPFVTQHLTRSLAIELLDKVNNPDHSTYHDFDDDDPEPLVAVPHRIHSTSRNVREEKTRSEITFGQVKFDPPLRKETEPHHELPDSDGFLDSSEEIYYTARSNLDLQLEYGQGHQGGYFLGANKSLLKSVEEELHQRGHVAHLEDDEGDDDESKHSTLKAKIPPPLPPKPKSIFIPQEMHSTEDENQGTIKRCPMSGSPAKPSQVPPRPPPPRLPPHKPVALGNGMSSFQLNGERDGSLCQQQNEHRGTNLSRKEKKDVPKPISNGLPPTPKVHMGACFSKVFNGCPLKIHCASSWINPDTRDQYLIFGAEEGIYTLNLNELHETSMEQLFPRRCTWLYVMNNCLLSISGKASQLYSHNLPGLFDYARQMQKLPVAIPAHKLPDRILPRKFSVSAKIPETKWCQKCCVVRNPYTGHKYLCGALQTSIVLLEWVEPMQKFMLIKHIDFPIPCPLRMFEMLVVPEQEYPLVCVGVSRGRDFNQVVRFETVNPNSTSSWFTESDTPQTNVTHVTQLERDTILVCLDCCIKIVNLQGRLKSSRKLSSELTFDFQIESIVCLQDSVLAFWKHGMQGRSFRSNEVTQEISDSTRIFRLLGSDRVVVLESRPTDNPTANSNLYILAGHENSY
Chain of 5'-AMP-activated protein kinase subunit beta-2 (O43741 whole entry): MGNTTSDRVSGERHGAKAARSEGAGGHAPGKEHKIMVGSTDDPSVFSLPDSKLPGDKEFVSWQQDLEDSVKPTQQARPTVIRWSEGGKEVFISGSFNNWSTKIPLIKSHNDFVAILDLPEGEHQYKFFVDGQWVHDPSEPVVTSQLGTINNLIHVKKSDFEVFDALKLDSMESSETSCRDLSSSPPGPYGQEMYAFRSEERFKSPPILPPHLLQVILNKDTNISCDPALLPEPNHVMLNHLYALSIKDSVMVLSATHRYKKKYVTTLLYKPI
Chain of Inhibitor of nuclear factor kappa-B kinase subunit epsilon (Q14164 whole entry): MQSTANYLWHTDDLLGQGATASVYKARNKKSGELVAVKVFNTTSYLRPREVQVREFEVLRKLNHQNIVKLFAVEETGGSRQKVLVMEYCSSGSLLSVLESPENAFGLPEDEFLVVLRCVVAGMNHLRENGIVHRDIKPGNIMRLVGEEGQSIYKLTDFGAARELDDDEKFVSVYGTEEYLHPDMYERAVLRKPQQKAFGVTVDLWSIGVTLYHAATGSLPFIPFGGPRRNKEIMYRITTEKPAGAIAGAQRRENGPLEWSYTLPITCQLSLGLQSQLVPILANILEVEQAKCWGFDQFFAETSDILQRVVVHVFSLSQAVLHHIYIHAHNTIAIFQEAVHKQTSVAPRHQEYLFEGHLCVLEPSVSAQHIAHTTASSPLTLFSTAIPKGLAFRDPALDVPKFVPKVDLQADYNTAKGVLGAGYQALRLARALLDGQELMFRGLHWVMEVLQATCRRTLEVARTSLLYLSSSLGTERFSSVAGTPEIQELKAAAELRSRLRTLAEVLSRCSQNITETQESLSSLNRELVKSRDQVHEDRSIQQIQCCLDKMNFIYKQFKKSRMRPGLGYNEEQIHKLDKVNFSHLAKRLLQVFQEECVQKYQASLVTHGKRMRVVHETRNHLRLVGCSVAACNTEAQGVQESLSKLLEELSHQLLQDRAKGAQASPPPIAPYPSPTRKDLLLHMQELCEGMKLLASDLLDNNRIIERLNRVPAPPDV
Chain of Aurora kinase B (Q96GD4 whole entry): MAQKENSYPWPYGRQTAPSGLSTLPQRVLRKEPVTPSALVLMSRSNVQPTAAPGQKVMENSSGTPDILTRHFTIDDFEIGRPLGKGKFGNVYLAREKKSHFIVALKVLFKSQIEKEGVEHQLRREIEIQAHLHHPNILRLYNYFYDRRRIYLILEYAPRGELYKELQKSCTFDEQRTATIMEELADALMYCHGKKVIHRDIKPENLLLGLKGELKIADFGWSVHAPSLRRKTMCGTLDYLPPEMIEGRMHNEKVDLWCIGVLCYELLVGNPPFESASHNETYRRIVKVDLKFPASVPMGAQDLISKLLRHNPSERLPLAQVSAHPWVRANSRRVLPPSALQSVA

Compound | Kd(free) [1] [µM] | Kd(free) [2] [µM] | Kd(free) [3] [µM] | Kd(free) (Aurora kinase B) [µM] | Kd(free) [4] [µM] | Kd(free) (LIM domain kinase 1) [µM] | Kd(free) [5] [µM] | Kd(free) [6] [µM] | Kd(free) [7] [µM] | Kd(free) (Aurora kinase A) [µM] | Kd(free) [8] [µM] | Kd(free) [9] [µM] | Kd(free) [10] [µM] | Kd(free) (TGF-beta receptor type-2) [µM] | Kd(free) [11] [µM] | Kd(free) [12] [µM] | Kd(free) [13] [µM] | Kd(free) [14] [µM] | Kd(free) [15] [µM] | C0 [16] [ng/mL]
COc1cc2c(Oc3ccc(NS(=O)(=O)c4cc(F)ccc4F)cc3F)ccnc2cc1OCCCN1CCN(C)CC1 | 0.015 | 0.029 | 0.043 | > 0.069 | 0.071 | 0.13 | 0.282 | 0.616 | 0.723 | 0.847 | 0.969 | 1.078 | 1.257 | 1.86 | 2.08 | 2.433 | > 2.514 | 4.396 | 5.146 | 310
COc1cc2c(Oc3ccc(NS(=O)(=O)c4c(F)cccc4F)cc3F)ccnc2cc1OCCCN1CCN(C)CC1 | 0.006 | 0.011 | 0.017 | 0.034 | 0.016 | 0.093 | 0.122 | 0.786 | 0.243 | 0.146 | 1.907 | 2.296 | 2.279 | 7.385 | 1.367 | 2.08 | > 2.513 | 5.518 | 5.043 | –
COc1cc2c(Oc3ccc(NS(=O)(=O)c4cc(F)ccc4F)cc3F)ccnc2cc1OCCCN1CCCC(C)C1 (stereo not given) | – | – | – | – | – | – | – | – | – | – | – | – | – | – | – | – | – | – | – | 216
